Test results: ChEMBL document CHEMBL4308895, “A thiol-inducible and quick-response DNA cross-linking agent” (Bioorg Med Chem Lett, 2019)

Experiments:
[1] = Stability in pH 7.3 phosphate buffer saline measured within 1.5 hrs by 1H-NMR analysis; type: physicochemical; conditions: pH 7.3, 1.5 h
[2] = L-cysteine reactivity in pH 7.3 phosphate buffer assessed as color change from red to orange at 5 mM measured after 1 min; type: physicochemical; conditions: pH 7.3, 1 min, 5000 µM
How it was run: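 Agent at 5, 2.5 or 1 mM in phosphate buffer pH 7.3, mixed with L-Cys at twice the agent concentration (10, 5, 2 mM). Color change scored visually against agent-alone samples.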

DNA = experiment: Induction of Escherichia coli pBR322 DNA cross-linking at 1 mM after 12 hrs in presence of GSH by agarose gel electrophoresis relative to control; type: nucleic-acid assay
How it was run: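 Linearized pBR322 plasmid DNA in phosphate buffer pH 7.3 with 1 mM agent plus 2 mM GSH. Cross-linking resolved by denaturing alkaline agarose gel electrophoresis, untreated plasmid as control lane. Yield given as percent cross-linked DNA.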

[3] = Drug metabolism in pH 7.3 phosphate buffer saline assessed as 1,4-Dihydroxy-2, 5-di-(trimethylammonium iodide-methyl)phenyl formation measured after 0.5 to 6 hrs by 1H-NMR analysis
[4] = Stability of the compound under electrospray ionisation mass spectra condition; type: physicochemical
[5] = Drug metabolism in pH 7.3 phosphate buffer saline assessed as 1,1'-(2-(2,4-dinitrophenylsulfonyloxy)-5-hydroxy-1,4-phenylene)bis(N,N,N-trimethylmethanaminium)iodide formation measured after 5 mins by 1H-NMR analysis
[6] = Drug metabolism in pH 7.3 phosphate buffer saline assessed as 2, 4-dinitrobenzene sulfonic acid formation measured immediately by 1H-NMR analysis
[7] = L-arginine reactivity in DMSO-d6/D2O mixture assessed as 1,4-Dihydroxy-2, 5-di-(trimethylammonium iodide-methyl)phenyl formation at 5 mM by 1H-NMR analysis
[8] = L-proline reactivity in DMSO-d6/D2O mixture assessed as 1,4-Dihydroxy-2, 5-di-(trimethylammonium iodide-methyl)phenyl formation at 5 mM by 1H-NMR analysis
[9] = Beta-alanine reactivity in DMSO-d6/D2O mixture assessed as 1,4-Dihydroxy-2, 5-di-(trimethylammonium iodide-methyl)phenyl formation at 5 mM by 1H-NMR analysis
[10] = Glycine reactivity in DMSO-d6/D2O mixture assessed as 1,4-Dihydroxy-2, 5-di-(trimethylammonium iodide-methyl)phenyl formation at 5 mM by 1H-NMR analysis
[11] = L-valine reactivity in DMSO-d6/D2O mixture assessed as 1,4-Dihydroxy-2, 5-di-(trimethylammonium iodide-methyl)phenyl formation at 5 mM by 1H-NMR analysis

| SMILES | Drug metabolism [2] | Activity (DNA) [%] | Stability [4] | other results |
| --- | --- | --- | --- | --- |
| C[N+](C)(C)Cc1cc(OS(=O)(=O)c2ccc([N+](=O)[O-])cc2[N+](=O)[O-])c(C[N+](C)(C)C)cc1O |  |  |  | Drug metabolism [3]: Metabolite not detected |
| Cc1cc(C[N+](C)(C)C)c(O)c(C[N+](C)(C)C)c1.[I-].[I-] |  | 0 | Unstable |  |
| C[N+](C)(C)Cc1cc(OS(=O)(=O)c2ccc([N+](=O)[O-])cc2[N+](=O)[O-])c(C[N+](C)(C)C)cc1OS(=O)(=O)c1ccc([N+](=O)[O-])cc1[N+](=O)[O-].[I-].[I-] | Metabolite_Detected | 34 |  | Drug metabolism [5]: Metabolite detected; Drug metabolism [6]: Metabolite detected; Drug metabolism [7]: Metabolite not detected; Drug metabolism [8]: Metabolite not detected; Drug metabolism [9]: Metabolite not detected; Drug metabolism [10]: Metabolite not detected; Drug metabolism [11]: Metabolite not detected |
| C[N+](C)(C)Cc1cc(O)c(C[N+](C)(C)C)cc1O.[I-].[I-] |  | 43 | Unstable |  |

Further lines, with some results ahead:

| Drug metabolism [2] | Activity (DNA) [%] | SMILES | Stability [4] | other results |
| --- | --- | --- | --- | --- |
| Metabolite_Detected | 0 | C[N+](C)(C)Cc1cc(-c2ccc(OS(=O)(=O)c3ccc([N+](=O)[O-])cc3[N+](=O)[O-])c(C[N+](C)(C)C)c2)ccc1OS(=O)(=O)c1ccc([N+](=O)[O-])cc1[N+](=O)[O-].[I-].[I-] |  | Stability [1]: Stable |
|  | 0 | C[N+](C)(C)Cc1cc(-c2ccc(O)c(C[N+](C)(C)C)c2)ccc1O.[I-].[I-] | Unstable |  |
| Metabolite_Detected | 0 | Cc1cc(C[N+](C)(C)C)c(OS(=O)(=O)c2ccc([N+](=O)[O-])cc2[N+](=O)[O-])c(C[N+](C)(C)C)c1.[I-].[I-] |  |  |
